Bioassay records as filed in PubChem.
This is a sample that favours compounds with a hit; in the whole collection about 2.5% have one here.
SENP6 block = inhibitors of human SENP6 protease; Recombinant SENP6 catalytic domain, aminoluciferin luminescence; hit rate 1.8% among 330,000; Q9GZR1; inhibition, % at 10 µM;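 active means inhibition above about 50% at the single tested dose, limit read from the data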;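 further: plate controls were DMSO wells with enzyme for no effect and DMSO wells lacking enzyme for full effect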
Target sequence (Q9GZR1 628-1112 limits assumed): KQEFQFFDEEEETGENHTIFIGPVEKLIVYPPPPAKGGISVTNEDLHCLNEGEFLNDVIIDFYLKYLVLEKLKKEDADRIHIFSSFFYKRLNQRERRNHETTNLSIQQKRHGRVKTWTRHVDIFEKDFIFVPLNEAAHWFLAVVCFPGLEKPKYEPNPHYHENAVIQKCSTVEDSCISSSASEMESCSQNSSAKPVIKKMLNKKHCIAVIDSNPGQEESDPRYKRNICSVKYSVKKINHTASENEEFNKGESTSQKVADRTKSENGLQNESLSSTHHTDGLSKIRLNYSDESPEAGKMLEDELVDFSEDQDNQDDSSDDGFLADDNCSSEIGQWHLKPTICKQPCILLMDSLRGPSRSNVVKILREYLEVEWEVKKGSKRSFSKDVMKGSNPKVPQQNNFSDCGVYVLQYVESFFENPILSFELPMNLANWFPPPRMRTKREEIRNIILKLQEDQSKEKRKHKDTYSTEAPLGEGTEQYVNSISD
SENP8 block-1 = blocks the human protease SENP8; purified SENP8, Z-RLRGG-aminoluciferin cleavage, luminescence; inhibition, % at 10 µM; hit rate 1.2% among 330,000; Q96LD8; in the data active means inhibition above about 50%
SENP8 block-2 = blocks human SENP8 cleavage of Nedd8 substrate; Q96LD8; recombinant SENP8, Nedd8 substrate fluorescence; inhibition, % at 20 µM; hit rate 0.64% among 360,000; AID 602440; in the data active means inhibition mostly above about 40%, no sharp cut-off; inactive means mostly below about 27%
SENP1 inh = inhibitors of human SENP1 SUMO protease catalytic domain; Q9P0U3; recombinant SENP1 catalytic domain, CyPet-SUMO1-YPet FRET cleavage; inhibition, % at 10 µM; hit rate 0.21% among 360,000;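 active means inhibition at least 30% at 10 µM, raw YFP signal under a set limit, fluorescence ratio 0.5 to 1.5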;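 further: 0% = enzyme with DMSO and 100% = no enzyme wells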
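Test system: recombinant human SENP1 catalytic domain, His6-tagged / Medium: pH 8 Tris buffer with EDTA, NaCl, BME, BSA, NP40, catalase / Also added: SUMO1 FRET substrate flanked by Cypet and Ypet, 25 nM / Times: 50 min reaction at room temperature / Signal: FRET, CFP and YFP emission / Control set: no-enzyme low control and enzyme-plus-DMSO high control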
SENP7 block = inhibitors of human SENP7 protease. inhibition, % at 5 µM. Q9BQF6. hit rate 1.5% among 330,000. recombinant SENP7, Z-RLRGG-aminoluciferin luminescence, 40 min. AID 434973;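 active means inhibition above about 50% at the single test dose, limit read from the data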;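 further: plate controls were DMSO with enzyme for no effect and no enzyme buffer wells for full effect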
SENP8 confirm = confirmation of human SENP8 protease inhibitors | hit rate 40% among 6,200 | shares compounds with SENP7 block | Recombinant SENP8, Z-RLRGG-aminoluciferin luminescence, 60 min | inhibition, % at 12.5 µM;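 active means mean inhibition across replicates above about 50%, limit read from the data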
SENP6 confirm = confirmation of human SENP6 protease inhibitors; shares compounds with SENP7 block; recombinant SENP6, Z-RLRGG-aminoluciferin luminescence; inhibition, % at 12.5 µM; hit rate 58% among 6,200
SENP7 conf = human SENP7 inhibition, confirmed; inhibition, % at 12.5 µM; hit rate 69% among 6,200; AID 488917; shares compounds with SENP7 block; recombinant SENP7, Z-RLRGG-aminoluciferin luminescence, 40 min
Casp3 SENP sel = caspase-3 inhibition (SENP selectivity assay). shares compounds with SENP7 block. purified caspase-3, Z-DEVD-aminoluciferin luminescence, 60 min. inhibition, % at 12.5 µM. hit rate 60% among 6,200;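 active means mean inhibition above about 50%, limit read from the data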;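 further: plate controls were enzyme with DMSO for no effect and wells without caspase-3 for full effect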
Luc interf = counter-screen for SENP inhibitors: luminescence interference | shares compounds with SENP7 block | Pre-incubated SENP8/Z-RLRGG-aminoluciferin, luciferase luminescence interference | inhibition, % at 12.5 µM | hit rate 39% among 6,200;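 active means mean inhibition above about 50% when retested at one dose, limit read from the data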;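 further: plate controls were DMSO wells with completed reaction for no effect and substrate without enzyme for full effect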
* hit, by the source's call; i = inactive; . = no result given.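 How the source made its calls, unless noted: active means mean inhibition above about 50% in the one-dose retest (limit read from the data); inactive means the rest.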

SMILES	SENP6 block	SENP8 block-1	SENP8 block-2	SENP1 inh	SENP7 block	SENP8 confirm	SENP6 confirm	SENP7 conf	Casp3 SENP sel	Luc interf
Cc1cnc(NC(=O)c2cc3ccccc3o2)s1	68*	55*	-18	-2	75*	38	31	61*	51*	36
CCCCNC(=O)C1(C)CCC(=O)N1C1CCN(Cc2ccccc2)CC1 (centres undefined)	.	.	12	1	.	.	.	.	.	.
COc1cccc(C(=O)O[C@H]2[C@H](C)NS(=O)(=O)[C@H]3C[C@@H]4C=C[C@]23O4)c1	68*	-9	8	0	-2	11	3	-1	-5	-5
COc1ccc(C(=O)O/N=C(\N)c2ccccc2)cc1	97*	97*	23	5	100*	99*	100*	103*	98*	98*
Cc1cccc(C)c1NC(=O)C1(C)CN(S(C)(=O)=O)CC(=O)N1Cc1ccc2c(c1)OCO2 (centres undefined)	.	.	16	-2	.	.	.	.	.	.
O=C(Nc1ccncc1)c1cc2ccccc2cc1O	99*	96*	-6	-14	93*	85*	99*	102*	97*	45
O=C(Nc1ccc2c(c1)OCO2)c1c(F)cccc1F	29	-7	12	-2	8	.	.	.	.	.
COc1ccccc1C(=O)Nc1ccccc1SC(=O)c1ccccc1OC	23	9	1	0	2	.	.	.	.	.
O=C(/C=C/Nc1cccc([N+](=O)[O-])c1)c1cccs1	70*	35	12	3	62*	4	53*	88*	58*	57*
COc1ccc(-c2csc(-n3cccn3)n2)cc1	81*	72*	9	1	80*	10	79*	96*	65*	69*
Cc1ccn(-c2ccc(NC(=O)c3cccs3)cc2)n1	85*	74*	5	0	80*	78*	76*	94*	88*	82*
CNC(=S)Nc1cc(C)ccc1OC(F)F	-31	-3	4	-1	4	.	.	.	.	.
COc1ccc(OCC(=O)Nc2cc3c(cc2C(=O)O)OCCCO3)cc1	11	-8	-18	0	1	.	.	.	.	.
CSc1ncccc1C(=O)OCc1ccccc1F	72*	50*	16	2	43	53*	55*	79*	51*	56*
COc1ccc(OC(=O)Nc2ccccc2)cc1	82*	83*	10	2	-8	2	88*	100*	92*	86*
Fc1ccccc1N1CCN(CC2CCCCC2)CC1	10	-8	6	1	6	.	.	.	.	.
COc1ccc(CN2C(=O)C(CC(=O)NC3CCCCC3)CC(C(=O)N(C(C)C)C(C)C)=C2C)cc1 (centres undefined)	.	.	-14	1	.	.	.	.	.	.
OC[C@H]1O[C@H](c2nc(-c3nc(-c4cccs4)no3)cs2)C[C@@H]1O	.	.	16	-3	.	.	.	.	.	.
COc1ccc(CN2C(=O)c3ccccc3C2c2nnnn2-c2ccc3c(c2)OCCO3)cc1OC (centres undefined)	.	.	1	0	.	.	.	.	.	.
CCOc1ccc(CCNC(=O)CS(=O)Cc2nc(-c3ccc(OC)cc3)oc2C)cc1OCC (centres undefined)	3	-2	2	-2	1	.	.	.	.	.
Cc1ccc(-c2csc(N3C(=N)SCC3=O)n2)cc1	0	51*	.	.	71*	2	13	10	16	8
O=C(CCCc1ccccc1)NCc1ccc(F)cc1	-9	-15	10	0	-8	.	.	.	.	.
CC(C)c1ccc(-c2nnn(CCC(=O)O)n2)cc1	59*	71*	19	4	26	-6	68*	84*	21	22
CCC1CSC(Nc2ccc(C(=O)/C=C/c3cccc(C)c3)cc2)=N1 (centres undefined)	54*	-1	-109	-2	4	-15	-15	-22	-5	0
O=C(O)c1cccc(NC(=O)c2ccc3c(c2)C(=O)N(C2CCCCC2)C3=O)c1	95*	93*	0	2	97*	83*	81*	100*	62*	50
SMILES	SENP6 block	SENP8 block-1	SENP8 block-2	SENP1 inh	SENP7 block	SENP8 confirm	SENP6 confirm	SENP7 conf	Casp3 SENP sel	Luc interf
CCCOc1ccc(/C=N/NC(=O)C(=O)Nc2ccccn2)cc1	16	-2	-22	-1	7	.	.	.	.	.
Cc1ccsc1C(=O)Nc1nccs1	64*	51*	2	-4	63*	58*	57*	86*	86*	52*
Cc1ccc(CNCC(=O)Nc2ccc(N3CCOCC3)cc2)cc1	-18	-9	24	0	1	.	.	.	.	.
CCN(C(=S)NC(=O)c1ccco1)c1cccc2ccccc12	70*	33	-483	-6	23	13	17	9	3	5
NC(CC(=O)OC1CCCCC1)C(=O)OC1CCCCC1 (centres undefined)	77*	2	12	-1	5	-5	-8	-8	-4	-4
CSc1nc(N)n2nc(-c3ccc(Cl)cc3)cc2n1	94*	89*	3	1	98*	-4	14	9	31	-6
Clc1ccc(Cl)c(-c2nc(-c3ccncc3)no2)c1	2	1	16	1	-1	.	.	.	.	.
Oc1c(Br)cc(Cl)cc1C=Nc1ccc(N2CCOCC2)cc1	-12	4	-19	-28	-7	.	.	.	.	.
O=C(O)c1cccc(Nc2ccc([N+](=O)[O-])cn2)c1	91*	90*	14	-4	93*	92*	92*	101*	83*	93*
c1cncc(Nc2nc(-c3cccnc3)cs2)c1	7	-5	18	1	8	.	.	.	.	.
O=C(CCCCCNC(=O)c1ccccc1Cl)N/N=C/c1ccco1	-8	-7	14	-3	3	.	.	.	.	.
O=C(Nc1ccc2c(c1)OCCO2)c1ccc2ccccc2n1	18	54*	-4	-1	65*	-4	66*	90*	56*	33
COc1ncnc2c1ncn2CCCNCc1ccccn1	.	.	13	4	.	.	.	.	.	.
CCOC(=O)C1CCCN(C(=O)c2ccc(-c3ccccc3)cc2)CC1 (centres undefined)	.	.	20	2	.	.	.	.	.	.
